Experimental data taken from publication PMC7269016 (The Journal of investigative dermatology, 2018).
Entries after “also recorded” stand apart in the source; their conditions may differ.

How the values were obtained:
p38γ = biological target: T1, p38γ (Homo sapiens, UniProt P53778); assay: ADP-Glo in vitro kinase assay; assay type: biochemical; conditions: for inhibition of p38γ kinase activity (in words): cell-free ADP-Glo, 1 μmol/L and 10 μmol/L, Figure 5c
T1 sequence (P53778 1-367): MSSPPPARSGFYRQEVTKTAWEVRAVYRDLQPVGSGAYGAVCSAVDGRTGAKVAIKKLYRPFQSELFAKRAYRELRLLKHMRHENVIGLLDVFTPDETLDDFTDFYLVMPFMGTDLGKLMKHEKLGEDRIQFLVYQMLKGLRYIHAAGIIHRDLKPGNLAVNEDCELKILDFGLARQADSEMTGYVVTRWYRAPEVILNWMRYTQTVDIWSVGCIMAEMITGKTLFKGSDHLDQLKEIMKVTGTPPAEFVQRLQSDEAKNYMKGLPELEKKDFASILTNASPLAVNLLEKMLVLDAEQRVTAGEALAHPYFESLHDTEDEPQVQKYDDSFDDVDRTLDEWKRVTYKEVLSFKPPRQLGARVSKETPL

Hut78 cells = assay type: cell-based, human; conditions: for reduction of Hut78 cell viability (in words): Figure 5a
CTCL cells = assay: Cell killing of CTCL cells; assay type: cell-based; conditions: Homo sapiens, read-out: IC50 for cell killing on the CTCL cells
Procedure, shortened: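 Hut78, HH and H9 CTCL cell lines were exposed to varying concentrations of test compound for 72 hours. Viability was read by CellTiterGlo and normalized to DMSO control. IC50 was derived from dose-response data. There were three independent experiments, each averaged from triplicates.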

Structure (SMILES) | inhibition of p38γ kinase activity (in words) (p38γ) | influence on viability of Hut78 cells (in words) (Hut78 cells; up to approximately 10 μmol/L, 72 hours) | reduction of Hut78 cell viability (in words) (Hut78 cells) | IC50 (p38γ) | IC50 (CTCL cells)
Cc1nc(NC(=O)N2CCC[C@H]2C(N)=O)sc1-c1csc(C(C)(C)C)n1 [A66] | no inhibitory kinase activities against p38γ; also recorded: does not inhibit in vitro activity of p38γ | no influence on the viability of Hut78 cells; also recorded: does not affect cell viability |  |  | 
Cn1c(=O)n(-c2ccc(C(C)(C)C#N)cc2)c2c3cc(-c4cnc5ccccc5c4)ccc3ncc21 [BEZ235] | no inhibitory kinase activities against p38γ |  | only modest reduction of cell viability |  | 
CS(=O)(=O)N1CCN(Cc2cc3nc(-c4cccc5[nH]ncc45)nc(N4CCOCC4)c3s2)CC1 [GDC0941] | no inhibitory kinase activities against p38γ |  | only modest reduction of cell viability |  | 
Cc1ccc(=O)n(-c2ccccc2)c1 [pirfenidone] |  |  |  | > 125 µM | > 125 µM
